In brackets after ≈: the same amount, converted by molar mass.
How the values were obtained:
MDA-MB-435 = experiment: Cytotoxicity against human MDA-MB-435 cells assessed as growth inhibition at 10 uM after 48 hrs by sulphorhodamine B assay; format: functional; settings: MDA-MB-435, 48 h, read-out: GI
How it was run: (§1)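 NCI-60 one-dose screen per the NCI Drug Evaluation Branch protocol. Cells given a single 10 µM concentration with 48 h continuous exposure. Growth estimated by sulphorhodamine B protein assay. Result expressed as percentage growth inhibition relative to untreated growth.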

[1] = Cytotoxicity against human EKVX cells assessed as growth inhibition at 10 uM after 48 hrs by sulphorhodamine B assay; format: functional; settings: read-out: GI; how it was run: as §1
SR = experiment: Cytotoxicity against human SR cells assessed as growth inhibition at 10 uM after 48 hrs by sulphorhodamine B assay; format: functional; settings: read-out: GI; how it was run: as §1
RPMI-8226 = experiment: Cytotoxicity against human RPMI8226 cells assessed as growth inhibition at 10 uM after 48 hrs by sulphorhodamine B assay; format: functional; settings: RPMI-8226, 48 h, read-out: GI; how it was run: as §1
SF-295 = experiment: Cytotoxicity against human SF295 cells assessed as growth inhibition at 10 uM after 48 hrs by sulphorhodamine B assay; format: functional; settings: SF-295, 48 h, read-out: GI; how it was run: as §1
[2] = Displacement of methyl green from DNA (unknown origin) after 24 hrs
How it was run: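 DNA-methyl green complex was stirred in 0.05 M Tris-HCl pH 7.5 with 7.5 mmol MgSO4 at 37 °C for 24 h. Compound was dried down from EtOH in tubes and the DNA-methyl green solution added. A630 was read initially and after 24 h dark incubation at room temperature, corrected and normalized to untreated complex. IC50 is the concentration giving a 50% absorbance decrease; mean ± SD, n = 6.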

SF-268 = experiment: Cytotoxicity against human SF268 cells assessed as growth inhibition at 10 uM after 48 hrs by sulphorhodamine B assay; format: functional; settings: SF-268, 48 h, read-out: GI; how it was run: as §1
PC-3 = experiment: Cytotoxicity against human PC3 cells assessed as growth inhibition at 10 uM after 48 hrs by sulphorhodamine B assay; format: functional; settings: PC-3, 48 h, read-out: GI; how it was run: as §1
MCF7 = experiment: Cytotoxicity against human MCF7 cells assessed as growth inhibition at 10 uM after 48 hrs by sulphorhodamine B assay; format: functional; settings: MCF7, 48 h, read-out: GI; how it was run: as §1
RXF 393 = experiment: Cytotoxicity against human RXF393 cells assessed as growth inhibition at 10 uM after 48 hrs by sulphorhodamine B assay; format: functional; settings: RXF 393, 48 h, read-out: GI; how it was run: as §1
DU-145 = experiment: Cytotoxicity against human DU145 cells assessed as growth inhibition at 10 uM after 48 hrs by sulphorhodamine B assay; format: functional; settings: DU-145, 48 h, read-out: GI; how it was run: as §1
HL-60(TB) = experiment: Cytotoxicity against human HL-60(TB) cells assessed as growth inhibition at 10 uM after 48 hrs by sulphorhodamine B assay; format: functional; settings: HL-60, 48 h, read-out: GI
How it was run: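 NCI-60 one-dose primary screen run to the Drug Evaluation Branch protocol. Cells are exposed to a single 10 µM concentration for 48 h continuously, and growth is read by SRB protein assay. Data are reported as percent growth of treated cells, expressed as % growth inhibition.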

NCI/ADR-RES = experiment: Cytotoxicity against human NCI/ADR-RES cells assessed as growth inhibition at 10 uM after 48 hrs by sulphorhodamine B assay; format: functional; settings: read-out: GI; how it was run: as §1
HCT-15 = experiment: Cytotoxicity against human HCT15 cells assessed as growth inhibition at 10 uM after 48 hrs by sulphorhodamine B assay; format: functional; settings: HCT-15, 48 h, read-out: GI; how it was run: as §1
SK-MEL-5 = experiment: Cytotoxicity against human SK-MEL-5 cells assessed as growth inhibition at 10 uM after 48 hrs by sulphorhodamine B assay; format: functional; settings: SK-MEL-5, 48 h, read-out: GI; how it was run: as §1
U-251 = experiment: Cytotoxicity against human U251 cells assessed as growth inhibition at 10 uM after 48 hrs by sulphorhodamine B assay; format: functional; settings: U-251, 48 h, read-out: GI; how it was run: as §1
SK-OV-3 = experiment: Cytotoxicity against human SKOV3 cells assessed as growth inhibition at 10 uM after 48 hrs by sulphorhodamine B assay; format: functional; settings: SK-OV-3, 48 h, read-out: GI; how it was run: as §1
M14 = experiment: Cytotoxicity against human M14 cells assessed as growth inhibition at 10 uM after 48 hrs by sulphorhodamine B assay; format: functional; settings: M14, 48 h, read-out: GI; how it was run: as §1
SNB-19 = experiment: Cytotoxicity against human SNB19 cells assessed as growth inhibition at 10 uM after 48 hrs by sulphorhodamine B assay; format: functional; settings: SNB-19, 48 h, read-out: GI; how it was run: as §1
K562 = experiment: Cytotoxicity against human K562 cells assessed as growth inhibition at 10 uM after 48 hrs by sulphorhodamine B assay; format: functional; settings: K562, 48 h, read-out: GI; how it was run: as §1
SK-MEL-2 = experiment: Cytotoxicity against human SK-MEL-2 cells assessed as growth inhibition at 10 uM after 48 hrs by sulphorhodamine B assay; format: functional; settings: SK-MEL-2, 48 h, read-out: GI; how it was run: as §1
Hs-578T = experiment: Cytotoxicity against human Hs578T cells assessed as growth inhibition at 10 uM after 48 hrs by sulphorhodamine B assay; format: functional; settings: read-out: GI; how it was run: as §1
ACHN = experiment: Cytotoxicity against human ACHN cells assessed as growth inhibition at 10 uM after 48 hrs by sulphorhodamine B assay; format: functional; settings: read-out: GI; how it was run: as §1
CCRF-CEM = experiment: Cytotoxicity against human CCRF-CEM cells assessed as growth inhibition at 10 uM after 48 hrs by sulphorhodamine B assay; format: functional; settings: read-out: GI; how it was run: as §1
A498 = experiment: Cytotoxicity against human A498 cells assessed as growth inhibition at 10 uM after 48 hrs by sulphorhodamine B assay; format: functional; settings: A498, 48 h, read-out: GI; how it was run: as §1
A549 = experiment: Cytotoxicity against human A549 cells assessed as growth inhibition at 10 uM after 48 hrs by sulphorhodamine B assay; format: functional; settings: A549, 48 h, read-out: GI; how it was run: as §1
UACC-62 = experiment: Cytotoxicity against human UACC62 cells assessed as growth inhibition at 10 uM after 48 hrs by sulphorhodamine B assay; format: functional; settings: UACC-62, 48 h, read-out: GI; how it was run: as §1
NCI-H522 = experiment: Cytotoxicity against human NCI-H522 cells assessed as growth inhibition at 10 uM after 48 hrs by sulphorhodamine B assay; format: functional; settings: NCI-H522, 48 h, read-out: GI; how it was run: as §1
MOLT-4 = experiment: Cytotoxicity against human MOLT4 cells assessed as growth inhibition at 10 uM after 48 hrs by sulphorhodamine B assay; format: functional; settings: MOLT-4, 48 h, read-out: GI; how it was run: as §1
UO-31 = experiment: Cytotoxicity against human UO31 cells assessed as growth inhibition at 10 uM after 48 hrs by sulphorhodamine B assay; format: functional; settings: UO-31, 48 h, read-out: GI; how it was run: as §1
T47D = experiment: Cytotoxicity against human T47D cells assessed as growth inhibition at 10 uM after 48 hrs by sulphorhodamine B assay; format: functional; settings: read-out: GI; how it was run: as §1
CAKI-1 = experiment: Cytotoxicity against human Caki1 cells assessed as growth inhibition at 10 uM after 48 hrs by sulphorhodamine B assay; format: functional; settings: CAKI-1, 48 h, read-out: GI; how it was run: as §1
HOP-92 = experiment: Cytotoxicity against human HOP92 cells assessed as growth inhibition at 10 uM after 48 hrs by sulphorhodamine B assay; format: functional; settings: HOP-92, 48 h, read-out: GI; how it was run: as §1

| SMILES | inhibition of growth at 10 µM (MDA-MB-435) [%] | inhibition of growth at 10 µM [1] [%] | inhibition of growth at 10 µM (SR) [%] | inhibition of growth at 10 µM (RPMI-8226) [%] | inhibition of growth at 10 µM (SF-295) [%] | IC50 [2] [µg/mL] | inhibition of growth at 10 µM (SF-268) [%] | inhibition of growth at 10 µM (PC-3) [%] | inhibition of growth at 10 µM (MCF7) [%] | inhibition of growth at 10 µM (RXF 393) [%] | inhibition of growth at 10 µM (DU-145) [%] | inhibition of growth at 10 µM (HL-60(TB)) [%] | inhibition of growth at 10 µM (NCI/ADR-RES) [%] | inhibition of growth at 10 µM (HCT-15) [%] | inhibition of growth at 10 µM (SK-MEL-5) [%] | inhibition of growth at 10 µM (U-251) [%] | inhibition of growth at 10 µM (SK-OV-3) [%] | inhibition of growth at 10 µM (M14) [%] | inhibition of growth at 10 µM (SNB-19) [%] | inhibition of growth at 10 µM (K562) [%] | further results |
| --- | --- | --- | --- | --- | --- | --- | --- | --- | --- | --- | --- | --- | --- | --- | --- | --- | --- | --- | --- | --- | --- |
| CCSc1nc(N)c2c(-c3ccc(Cl)cc3)c3c(nc2n1)C(C)CCC3 (stereo unspecified) | 14.5 | 12.3 | 37.9 | 33.8 | < 10 | 0.127 (≈ 0.33 µM) | < 10 | 25.3 | < 10 | 26.6 | < 10 | < 10 | 12.8 | 18.8 | < 10 | 13.6 | 15.2 | < 10 | < 10 | 32.4 | inhibition of growth at 10 µM (SK-MEL-2): < 10%; inhibition of growth at 10 µM (Hs-578T): 14.2%; inhibition of growth at 10 µM (ACHN): 30.8%; inhibition of growth at 10 µM (CCRF-CEM): 28.4%; inhibition of growth at 10 µM (A498): 21.7%; inhibition of growth at 10 µM (A549): 18.1%; inhibition of growth at 10 µM (UACC-62): 21.8%; inhibition of growth at 10 µM (NCI-H522): 21.9%; inhibition of growth at 10 µM (MOLT-4): 32.5%; inhibition of growth at 10 µM (UO-31): 59%; inhibition of growth at 10 µM (T47D): 39.5%; inhibition of growth at 10 µM (CAKI-1): < 10%; inhibition of growth at 10 µM (HOP-92): 35.2% |
| CC1CCCc2c1nc1nc(SCC(=O)c3ccccc3)nc(N)c1c2-c1ccc(Cl)cc1 (stereo unspecified) | 13 | 26.7 | < 10 | 69.2 | 23.9 | 0.061 (≈ 0.128 µM) | 23.7 | 66.8 | 30 | 62.2 | 17 | 22 | 12.8 | 71.5 | 67 | 21.5 | < 10 | 35 | < 10 | 27.7 | inhibition of growth at 10 µM (SK-MEL-2): 14.5%; inhibition of growth at 10 µM (Hs-578T): 38.2%; inhibition of growth at 10 µM (ACHN): 29.3%; inhibition of growth at 10 µM (CCRF-CEM): 60.1%; inhibition of growth at 10 µM (A498): 21.2%; inhibition of growth at 10 µM (A549): 17.6%; inhibition of growth at 10 µM (UACC-62): 70.8%; inhibition of growth at 10 µM (NCI-H522): 17.5%; inhibition of growth at 10 µM (MOLT-4): 44.6%; inhibition of growth at 10 µM (UO-31): 63%; inhibition of growth at 10 µM (T47D): 72.6%; inhibition of growth at 10 µM (CAKI-1): 11.8%; inhibition of growth at 10 µM (HOP-92): 90% |

From ChEMBL document CHEMBL2375313, “Synthesis, in vitro antitumor evaluation and DNA-binding study of novel tetrahydroquinolines and some derived tricyclic and tetracyclic ring systems” (Eur J Med Chem, 2013)
